Where no end group is shown, it is not given here. The star is where a group is joined. Crotonyl(E) = C/C=C/C(=O)*
Tests used:
[1] = target: T1, ENL YEATS domain (Homo sapiens, UniProt Q03111); test: 1H,15N HSQC NMR titration of ENL YEATS domain; format: binding; settings: 15N-labelled His-ENL, ligand titrated
T1 sequence (Q03111 1-148): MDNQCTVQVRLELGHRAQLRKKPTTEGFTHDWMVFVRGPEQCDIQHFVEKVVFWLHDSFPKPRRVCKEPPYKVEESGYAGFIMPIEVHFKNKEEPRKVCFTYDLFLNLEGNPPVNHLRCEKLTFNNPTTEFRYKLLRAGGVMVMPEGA
Outline: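 15N-labelled YEATS domain was expressed in E. coli Rosetta-2 (DE3) pLysS in NH4Cl minimal medium (0.5 mM IPTG, 18 h, 16 °C) and purified by Ni-NTA then size exclusion. 1H,15N HSQC spectra were recorded at 298 K, 600 MHz, on 0.2 mM protein in 25–50 mM Tris-HCl pH 7.5, 150 mM NaCl, 0.2 mM TCEP, 10% D2O. Test compound or H3K27cr peptide (aa 22–31) was added stepwise at set protein:ligand molar ratios.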

[2] = target: T2, ENL YEATS domain (Homo sapiens, UniProt Q03111); test: AlphaScreen assay, His-ENL YEATS / biotin-H3K9ac interaction; format: binding; settings: SAR comparison with 11 or 6
T2 sequence (Q03111 1-145): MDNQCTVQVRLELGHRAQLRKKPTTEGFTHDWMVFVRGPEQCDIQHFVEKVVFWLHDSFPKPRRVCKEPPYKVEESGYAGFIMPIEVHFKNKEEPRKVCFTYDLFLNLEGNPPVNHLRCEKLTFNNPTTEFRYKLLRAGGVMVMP

[3] = target: T3, YEATS2 (Homo sapiens, UniProt Q9ULM3); test: Competitive peptide pulldown, YEATS2 with H3K27cr; format: binding; settings: 20 μM compound
T3 sequence (Q9ULM3 201-332): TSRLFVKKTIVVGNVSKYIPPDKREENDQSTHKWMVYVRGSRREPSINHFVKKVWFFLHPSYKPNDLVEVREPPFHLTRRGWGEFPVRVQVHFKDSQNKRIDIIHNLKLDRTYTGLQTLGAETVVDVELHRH

[4] = target: T4, AF9 (Homo sapiens, UniProt P42568); test: Competitive peptide pulldown, AF9 with H3K9ac; format: binding; settings: 20 μM compound
T4 sequence (P42568 1-145): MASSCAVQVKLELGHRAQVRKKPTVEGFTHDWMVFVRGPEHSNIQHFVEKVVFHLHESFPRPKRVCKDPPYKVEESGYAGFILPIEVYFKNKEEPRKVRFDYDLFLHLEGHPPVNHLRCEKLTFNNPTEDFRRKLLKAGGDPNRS

[5] = target: T5, ENL (Homo sapiens, UniProt Q03111); test: Competitive peptide pulldown, ENL with H3K9ac; format: binding
T5 sequence (Q03111 1-145): T2 sequence (Q03111 1-145)

[6] = target: T6, GAS41 (Homo sapiens, UniProt O95619); test: Competitive peptide pulldown, GAS41 with H3K27ac; format: binding; settings: 20 μM compound
[7] = target: T7, YEATS2 YEATS domain (Homo sapiens, UniProt Q9ULM3); test: AlphaScreen assay, YEATS2 YEATS / H3K27cr peptide; format: binding
T7 sequence (Q9ULM3 201-332): T3 sequence (Q9ULM3 201-332)

[8] = target: GAS41 YEATS domain (Homo sapiens, UniProt O95619); test: AlphaScreen assay, GAS41 YEATS / H3K27ac peptide; format: binding
[9] = target: T8, ENL protein (Homo sapiens, UniProt Q03111); test: Cellular thermal shift assay; format: cell-based; settings: 20 μM, 5 h
T8 sequence (Q03111 1-559): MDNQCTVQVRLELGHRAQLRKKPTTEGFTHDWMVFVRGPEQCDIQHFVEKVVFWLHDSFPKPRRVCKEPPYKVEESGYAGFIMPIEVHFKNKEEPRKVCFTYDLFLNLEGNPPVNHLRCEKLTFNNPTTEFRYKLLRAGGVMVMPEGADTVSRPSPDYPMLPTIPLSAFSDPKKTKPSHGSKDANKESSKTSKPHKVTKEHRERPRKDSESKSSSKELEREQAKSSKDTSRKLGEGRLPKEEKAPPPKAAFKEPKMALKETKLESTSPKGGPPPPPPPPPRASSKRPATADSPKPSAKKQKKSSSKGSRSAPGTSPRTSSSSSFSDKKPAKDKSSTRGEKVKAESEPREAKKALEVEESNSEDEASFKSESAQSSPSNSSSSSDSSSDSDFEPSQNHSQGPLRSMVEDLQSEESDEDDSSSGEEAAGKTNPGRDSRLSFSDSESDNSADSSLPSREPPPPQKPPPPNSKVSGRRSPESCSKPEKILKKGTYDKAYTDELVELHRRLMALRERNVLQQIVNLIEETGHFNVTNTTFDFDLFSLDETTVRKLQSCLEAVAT
Outline: (§1)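 Cells were incubated with 20 µM test compound for 5 h, washed three times in PBS and resuspended in PBS with protease inhibitors (about 3 million cells per aliquot). Aliquots were heated 3 min at the indicated temperatures, then held 2 min at room temperature. Cells were lysed with NP40/glycerol/DTT buffer plus three liquid-nitrogen/37 °C freeze-thaw cycles, and cleared at 13,000 rpm, 4 °C, 10 min. Soluble protein was read by western blot.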

[10] = test system: HOXA9 gene expression; test: qRT-PCR of HOXA9 gene expression in MOLM13 cells; format: cell-based, human
Outline: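 MOLM13 cells were treated with test compound or DMSO. Total RNA was extracted and reverse-transcribed, and HOXA9 was quantified by SYBR Green real-time PCR. Expression was normalised to GAPDH by the comparative Ct method; mean ± SEM, n = 3, two-tailed Student's t test.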

[11] = test system: U2OS cells; test: Cell growth inhibition assay; format: cell-based, human; settings: even at 50 μM, ENL-independent cell line
[12] = test system: MOLM13 cells; test: Combinatorial treatment of compound 7 and JQ1, MOLM13; format: cell-based, human; settings: 7 0 to 20 μM, JQ1 0–200 nM, Combenefit
Outline: (§2)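 Leukaemia cells kept in RPMI-1640 with 10% FBS were given DMSO, test compound, JQ1, or the two combined at a concentration matrix for 6 days. Viability was read by CellTiter-Glo luminescence as % surviving relative to DMSO. Drug interaction was scored as synergy using Combenefit.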

[13] = target: T9, AF9 proteins (Homo sapiens, UniProt P42568); test: Cellular thermal shift assay; format: cell-based; settings: HeLa cells, 20 μM, 5 h
T9 sequence (P42568 1-568): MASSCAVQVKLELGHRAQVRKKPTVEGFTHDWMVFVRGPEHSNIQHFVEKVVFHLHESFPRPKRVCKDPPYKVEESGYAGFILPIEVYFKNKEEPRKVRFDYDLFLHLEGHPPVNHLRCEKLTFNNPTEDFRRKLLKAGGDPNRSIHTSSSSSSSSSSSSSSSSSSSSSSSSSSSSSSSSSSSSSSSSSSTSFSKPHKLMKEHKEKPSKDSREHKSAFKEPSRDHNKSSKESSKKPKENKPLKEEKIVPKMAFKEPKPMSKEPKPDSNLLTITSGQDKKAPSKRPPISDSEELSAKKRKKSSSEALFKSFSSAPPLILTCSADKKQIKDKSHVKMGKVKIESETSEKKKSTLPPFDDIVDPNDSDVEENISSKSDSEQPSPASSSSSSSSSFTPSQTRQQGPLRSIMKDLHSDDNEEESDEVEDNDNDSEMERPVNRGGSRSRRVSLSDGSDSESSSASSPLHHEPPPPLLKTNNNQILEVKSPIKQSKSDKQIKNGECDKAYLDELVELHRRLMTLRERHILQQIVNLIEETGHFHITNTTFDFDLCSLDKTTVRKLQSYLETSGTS
Outline: as §1

[14] = target: T6, GAS41; test: Cellular thermal shift assay; format: cell-based; settings: MV4;11 and MOLM13 cells, 20 μM, 5 h, vs DMSO
Outline: as §1

[15] = test system: MV4;11 cells; test: Cell growth inhibition assay; format: cell-based, human; settings: compared with MOLM13 (5 and 10 μM), 3 days
[16] = test system: MV4;11 cells; test: Combinatorial treatment of compound 7 and JQ1, MV4; format: cell-based, human; settings: 7 0 to 20 μM, JQ1 0–200 nM, Combenefit
Outline: as §2

[17] = test system: Caco-2 cell monolayers; test: Caco-2 cell permeability assay; format: in vitro ADME; settings: 10 μM, 2 hours, A-B direction
Outline: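 Flux was measured across polarised Caco-2 monolayers in triplicate, with ranitidine, talinolol and warfarin as controls. Apparent permeability (Papp) was calculated for the apical-to-basolateral direction.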

T6 sequence (O95619 whole entry, the tested form may be a part): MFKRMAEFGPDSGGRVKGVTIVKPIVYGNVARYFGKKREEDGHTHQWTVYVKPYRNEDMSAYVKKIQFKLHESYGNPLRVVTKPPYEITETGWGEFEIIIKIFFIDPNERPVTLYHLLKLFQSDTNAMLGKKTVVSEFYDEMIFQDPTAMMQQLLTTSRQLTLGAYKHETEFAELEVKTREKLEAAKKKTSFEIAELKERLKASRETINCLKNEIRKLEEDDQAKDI
Chain of GAS41 YEATS domain (O95619 whole entry, the tested form may be a part): as above

Molecule: H3K27cr peptide: histone H3 residues 22–31 with a crotonylation at K27 (TKAARK(Crotonyl(E))SAPA; UniProt P68431 23-32, looked up, fragment) [reference compound]
- chemical shift perturbations, exchange regime on the NMR timescale [1]: intermediate to fast exchange regime

Molecule: O=C(NCc1cccc(CN2CCC2)c1)c1ccc2nncn2c1 [compound 15, N-(3-(azetidin-1-ylmethyl)benzyl)-[1,2,4]triazolo[4,3-a]pyridine-6-carboxamide]
- inhibition potency compared with parent compound [2]: did not result in any increase of potency

Molecule: O=C(NCc1ccc(CN2CCC2)cc1)c1ccc2nncn2c1 [compound 11, N-(4-(azetidin-1-ylmethyl)benzyl)-[1,2,4]triazolo[4,3-a]pyridine-6-carboxamide]
- inhibition of YEATS2 binding to acylated histone peptide [3]: none of these compounds showed notable inhibition
- inhibition of AF9 binding to acylated histone peptide [4]: none of these compounds showed notable inhibition
- inhibition of ENL binding to H3K9ac ([5]; 1 μM compound): strongly inhibited
- inhibition of GAS41 binding to acylated histone peptide [6]: none of these compounds showed notable inhibition

Molecule: O=C(NCc1ccc(CNc2ncc(F)cn2)cc1)c1ccc2nncn2c1 [compound 24, N-(4-(((5-fluoropyrimidin-2-yl)amino)methyl)benzyl)-[1,2,4]triazolo[4,3-a]pyridine-6-carboxamide]
- inhibition of YEATS2 binding to acylated histone peptide [3]: none of these compounds showed notable inhibition
- inhibition of AF9 binding to acylated histone peptide [4]: none of these compounds showed notable inhibition
- inhibition of ENL binding to H3K9ac ([5]; 1 μM compound): strongly inhibited
- inhibition of GAS41 binding to acylated histone peptide [6]: none of these compounds showed notable inhibition

Molecule: CSc1ccc(CNC(=O)c2ccc3nncn3c2)cc1 [compound 1]
- inhibition of YEATS2 binding to acylated histone peptide [3]: none of these compounds showed notable inhibition
- inhibition of AF9 binding to acylated histone peptide [4]: none of these compounds showed notable inhibition
- inhibition of YEATS2 YEATS domain (IC50 measurement) [7]: no detectable inhibition
- inhibition of ENL binding to H3K9ac ([5]; 5 μM compound): strongly inhibited
- inhibition of GAS41 YEATS domain (IC50 measurement) [8]: no detectable inhibition
- inhibition of GAS41 binding to acylated histone peptide [6]: none of these compounds showed notable inhibition

Molecule: CN(C)Cc1ccc(CNC(=O)c2ccc3nncn3c2)cc1 [compound 7, N-(4-((dimethylamino)methyl)benzyl)-[1,2,4]triazolo[4,3-a]pyridine-6-carboxamide]
- thermal stability of ENL protein (CETSA) ([9]; HeLa cells): stabilized ENL
- thermal stability of ENL protein (CETSA) ([9]; MV4;11 and MOLM13 cells, vs DMSO): bound and stabilized ENL proteins
- inhibition of YEATS2 binding to acylated histone peptide [3]: none of these compounds showed notable inhibition
- inhibition of AF9 binding to acylated histone peptide [4]: none of these compounds showed notable inhibition
- lowest drug concentration effectively suppressing HOXA9 gene expression [10]: 2.5 µM
- chemical shift perturbations, exchange regime on the NMR timescale [1]: intermediate to slow exchange regime
- response of U2OS cell growth to treatment [11]: little or no response
- inhibition of ENL binding to H3K9ac ([5]; 5 μM compound): strongly inhibited
- interaction with JQ1 in killing leukemia cells [12]: synergistic effect
- thermal stability of AF9 protein (CETSA) [13]: stabilized ENL but not AF9 proteins
- thermal stability of GAS41 protein (CETSA) [14]: little or no difference
- inhibition of MV4;11 cell growth [15]: about double amounts of the compound were needed to achieve similar levels of inhibition
- inhibition of GAS41 binding to acylated histone peptide [6]: none of these compounds showed notable inhibition
- interaction with JQ1 in killing leukemia cells [16]: synergistic effect
- Caco-2 permeability [17]: comparable to 11

Molecule: CC(NC(=O)c1ccc2nncn2c1)c1ccc(CN2CCC2)cc1 (centres unmarked) [compound 16, N-(1-(4-(azetidin-1-ylmethyl)phenyl)ethyl)-[1,2,4]triazolo[4,3-a]pyridine-6-carboxamide]
- inhibition potency compared with parent compound [2]: greatly reduced the inhibition potency

— publication PMC8486320 (Journal of medicinal chemistry, 2021)
